# Data: ChEMBL document CHEMBL5303300, “EUbOPEN Chemogenomics Library - Multiplex” (2023)
# Values joined by “and” are separate entries in the source; they are usually repeats but may differ in a detail not shown here. Equal entries are not always repeated.
# How the values were obtained:
# Assay type in all cases: toxicity, cell-based
# Fibroblast = assay: Multiplex assay against human fibroblast; conditions: number of replicates 2
# Method in brief: (§1)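 Tubulin, mitochondrial-mass and membrane-permeability phenotypes are per cents of healthy-nucleus cells. Cells were gated by CellPathfinder machine learning into Hoechst high-intensity objects or normal cells, normal cells into healthy, pyknosed or fragmented nuclei, and pyknosed cells into mitotic or apoptotic. Before that, live cells stained at seeding with Hoechst33342, BioTracker Green Microtubule Cytoskeleton Dye, MitoTracker Red and Annexin V Alexa Fluor 680 were imaged on a CQ1 microscope at 37°C and 5% CO2 after compound addition.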
# HEK-293T = assay: Multiplex assay against HEK293T; conditions: human, number of replicates 2; method in brief: as §1
# U2OS = assay: Multiplex assay against U2OS; conditions: human, number of replicates 2; method in brief: as §1
# [1] = 12 h, 1 µM, compound concentration 1 uM
# [2] = 12 h, 10 µM, compound concentration 10 uM
# [3] = 24 h, 1 µM, compound concentration 1 uM
# [4] = 24 h, 10 µM, compound concentration 10 uM
# [5] = 48 h, 1 µM, compound concentration 1 uM
# [6] = 48 h, 10 µM, compound concentration 10 uM
smiles,measurement,setting,value
CC1=C(C)C(=O)C(C(CCCCCC(=O)O)c2ccccc2)=C(C)C1=O (stereo unspecified) [SERATRODAST],Population Apoptotic (%),Fibroblast; [1],50% and 60%
same,Population Fragmented Nuclei (%),Fibroblast; [1],6% and 11%
same,Population Healthy Nuclei (%),Fibroblast; [1],57% and 79%
same,Population Hoechst High Intensity Objects (%),Fibroblast; [1],0%
same,Population Membrane Permeable-Phenotype (%),Fibroblast; [1],5% and 2%
same,Population Mitochondria Different-Phenotype (%),Fibroblast; [1],0% and 2%
same,Population Mitotic Cells (%),Fibroblast; [1],50% and 40%
same,Population Normal (%),Fibroblast; [1],99% and 100%
same,Population Tubulin-Different-Phenotype (%),Fibroblast; [1],5% and 3%
same,Total Cell Count,Fibroblast; [1],128 and 228
same,Population Apoptotic (%),Fibroblast; [2],35% and 25%
same,Population Fragmented Nuclei (%),Fibroblast; [2],12% and 18%
same,Population Healthy Nuclei (%),Fibroblast; [2],79% and 75%
same,Population Hoechst High Intensity Objects (%),Fibroblast; [2],0%
same,Population Membrane Permeable-Phenotype (%),Fibroblast; [2],6% and 5%
same,Population Mitochondria Different-Phenotype (%),Fibroblast; [2],1%
same,Population Mitotic Cells (%),Fibroblast; [2],64% and 75%
same,Population Normal (%),Fibroblast; [2],100%
same,Population Pyknosed Nuclei (%),Fibroblast; [2],8% and 6%
same,Population Tubulin-Different-Phenotype (%),Fibroblast; [2],15% and 8%
same,Total Cell Count,Fibroblast; [2],167 and 192
same,Population Apoptotic (%),Fibroblast; [3],67% and 52%
same,Population Fragmented Nuclei (%),Fibroblast; [3],3% and 13%
same,Population Healthy Nuclei (%),Fibroblast; [3],64% and 76%
same,Population Hoechst High Intensity Objects (%),Fibroblast; [3],0%
same,Population Membrane Permeable-Phenotype (%),Fibroblast; [3],7% and 2%
same,Population Mitochondria Different-Phenotype (%),Fibroblast; [3],1% and 0%
same,Population Mitotic Cells (%),Fibroblast; [3],32% and 47%
same,Population Normal (%),Fibroblast; [3],99% and 100%
same,Population Tubulin-Different-Phenotype (%),Fibroblast; [3],9% and 1%
same,Total Cell Count,Fibroblast; [3],128 and 230
same,Population Fragmented Nuclei (%),Fibroblast; [4],11% and 14%
same,Population Healthy Nuclei (%),Fibroblast; [4],81%
same,Population Hoechst High Intensity Objects (%),Fibroblast; [4],0%
same,Population Membrane Permeable-Phenotype (%),Fibroblast; [4],3%
same,Population Mitochondria Different-Phenotype (%),Fibroblast; [4],0% and 1%
same,Population Mitotic Cells (%),Fibroblast; [4],36% and 85%
same,Population Normal (%),Fibroblast; [4],100%
same,Population Pyknosed Nuclei (%),Fibroblast; [4],6% and 3%
same,Population Tubulin-Different-Phenotype (%),Fibroblast; [4],8% and 9%
same,Total Cell Count,Fibroblast; [4],171 and 193
same,Population Apoptotic (%),Fibroblast; [5],79% and 52%
same,Population Fragmented Nuclei (%),Fibroblast; [5],9% and 16%
same,Population Healthy Nuclei (%),Fibroblast; [5],65% and 75%
same,Population Hoechst High Intensity Objects (%),Fibroblast; [5],0%
same,Population Membrane Permeable-Phenotype (%),Fibroblast; [5],3% and 1%
same,Population Mitochondria Different-Phenotype (%),Fibroblast; [5],0%
same,Population Mitotic Cells (%),Fibroblast; [5],20% and 47%
same,Population Normal (%),Fibroblast; [5],99% and 100%
same,Population Tubulin-Different-Phenotype (%),Fibroblast; [5],3% and 2%
same,Total Cell Count,Fibroblast; [5],133 and 248
same,Population Apoptotic (%),Fibroblast; [6],40% and 36%
same,Population Fragmented Nuclei (%),Fibroblast; [6],15% and 21%
same,Population Healthy Nuclei (%),Fibroblast; [6],81% and 73%
same,Population Hoechst High Intensity Objects (%),Fibroblast; [6],0%
same,Population Membrane Permeable-Phenotype (%),Fibroblast; [6],2% and 1%
same,Population Mitochondria Different-Phenotype (%),Fibroblast; [6],0%
same,Population Mitotic Cells (%),Fibroblast; [6],60% and 63%
same,Population Normal (%),Fibroblast; [6],100%
same,Population Pyknosed Nuclei (%),Fibroblast; [6],2% and 5%
same,Population Tubulin-Different-Phenotype (%),Fibroblast; [6],6% and 5%
same,Total Cell Count,Fibroblast; [6],171 and 213
same,Population Apoptotic (%),HEK-293T; [1],63% and 56%
same,Population Fragmented Nuclei (%),HEK-293T; [1],4% and 5%
same,Population Healthy Nuclei (%),HEK-293T; [1],78% and 82%
same,Population Hoechst High Intensity Objects (%),HEK-293T; [1],12% and 8%
same,Population Membrane Permeable-Phenotype (%),HEK-293T; [1],2% and 0%
same,Population Mitochondria Different-Phenotype (%),HEK-293T; [1],18% and 13%
same,Population Mitotic Cells (%),HEK-293T; [1],36% and 43%
same,Population Normal (%),HEK-293T; [1],87% and 91%
same,Population Pyknosed Nuclei (%),HEK-293T; [1],17% and 12%
same,Population Tubulin-Different-Phenotype (%),HEK-293T; [1],49% and 39%
same,Total Cell Count,HEK-293T; [1],511 and 624
same,Population Apoptotic (%),HEK-293T; [2],47% and 51%
same,Population Fragmented Nuclei (%),HEK-293T; [2],4% and 5%
same,Population Healthy Nuclei (%),HEK-293T; [2],87% and 85%
same,Population Hoechst High Intensity Objects (%),HEK-293T; [2],7%
same,Population Membrane Permeable-Phenotype (%),HEK-293T; [2],4% and 2%
same,Population Mitochondria Different-Phenotype (%),HEK-293T; [2],8% and 11%
same,Population Mitotic Cells (%),HEK-293T; [2],52% and 48%
same,Population Normal (%),HEK-293T; [2],92%
same,Population Pyknosed Nuclei (%),HEK-293T; [2],7% and 9%
same,Population Tubulin-Different-Phenotype (%),HEK-293T; [2],39% and 43%
same,Total Cell Count,HEK-293T; [2],857 and 708
same,Population Apoptotic (%),HEK-293T; [3],52% and 55%
same,Population Fragmented Nuclei (%),HEK-293T; [3],6% and 7%
same,Population Healthy Nuclei (%),HEK-293T; [3],79% and 81%
same,Population Hoechst High Intensity Objects (%),HEK-293T; [3],9%
same,Population Membrane Permeable-Phenotype (%),HEK-293T; [3],1%
same,Population Mitochondria Different-Phenotype (%),HEK-293T; [3],3%
same,Population Mitotic Cells (%),HEK-293T; [3],47% and 44%
same,Population Normal (%),HEK-293T; [3],90%
same,Population Pyknosed Nuclei (%),HEK-293T; [3],13% and 10%
same,Population Tubulin-Different-Phenotype (%),HEK-293T; [3],19% and 16%
same,Total Cell Count,HEK-293T; [3],827 and 1038
same,Population Apoptotic (%),HEK-293T; [4],28% and 42%
same,Population Fragmented Nuclei (%),HEK-293T; [4],8% and 7%
same,Population Healthy Nuclei (%),HEK-293T; [4],86%
same,Population Hoechst High Intensity Objects (%),HEK-293T; [4],9% and 6%
same,Population Membrane Permeable-Phenotype (%),HEK-293T; [4],6% and 3%
same,Population Mitochondria Different-Phenotype (%),HEK-293T; [4],3% and 4%
same,Population Mitotic Cells (%),HEK-293T; [4],71% and 57%
same,Population Normal (%),HEK-293T; [4],90% and 93%
same,Population Pyknosed Nuclei (%),HEK-293T; [4],4% and 6%
same,Population Tubulin-Different-Phenotype (%),HEK-293T; [4],29% and 35%
same,Total Cell Count,HEK-293T; [4],1313 and 975
same,Population Apoptotic (%),HEK-293T; [5],22% and 13%
same,Population Fragmented Nuclei (%),HEK-293T; [5],15% and 14%
same,Population Healthy Nuclei (%),HEK-293T; [5],81% and 83%
same,Population Hoechst High Intensity Objects (%),HEK-293T; [5],8%
same,Population Membrane Permeable-Phenotype (%),HEK-293T; [5],4% and 5%
same,Population Mitochondria Different-Phenotype (%),HEK-293T; [5],1% and 0%
same,Population Mitotic Cells (%),HEK-293T; [5],77% and 86%
same,Population Normal (%),HEK-293T; [5],91%
same,Population Pyknosed Nuclei (%),HEK-293T; [5],3% and 2%
same,Population Tubulin-Different-Phenotype (%),HEK-293T; [5],5%
same,Total Cell Count,HEK-293T; [5],2229 and 2490
same,Population Apoptotic (%),HEK-293T; [6],6% and 13%
same,Population Fragmented Nuclei (%),HEK-293T; [6],25% and 16%
same,Population Healthy Nuclei (%),HEK-293T; [6],73% and 80%
same,Population Hoechst High Intensity Objects (%),HEK-293T; [6],9% and 8%
same,Population Membrane Permeable-Phenotype (%),HEK-293T; [6],11% and 5%
same,Population Mitochondria Different-Phenotype (%),HEK-293T; [6],0%
same,Population Mitotic Cells (%),HEK-293T; [6],93% and 86%
same,Population Normal (%),HEK-293T; [6],91%
same,Population Pyknosed Nuclei (%),HEK-293T; [6],1% and 2%
same,Population Tubulin-Different-Phenotype (%),HEK-293T; [6],15% and 21%
same,Total Cell Count,HEK-293T; [6],3510 and 2285
same,Population Apoptotic (%),U2OS; [1],66% and 64%
same,Population Fragmented Nuclei (%),U2OS; [1],11% and 5%
same,Population Healthy Nuclei (%),U2OS; [1],80% and 84%
same,Population Hoechst High Intensity Objects (%),U2OS; [1],0%
same,Population Membrane Permeable-Phenotype (%),U2OS; [1],3% and 2%
same,Population Mitochondria Different-Phenotype (%),U2OS; [1],3% and 0%
same,Population Mitotic Cells (%),U2OS; [1],33% and 36%
same,Population Normal (%),U2OS; [1],100%
same,Population Pyknosed Nuclei (%),U2OS; [1],8% and 9%
same,Population Tubulin-Different-Phenotype (%),U2OS; [1],100% and 92%
same,Population Apoptotic (%),U2OS; [2],75% and 37%
same,Population Healthy Nuclei (%),U2OS; [2],68% and 84%
same,Population Hoechst High Intensity Objects (%),U2OS; [2],0%
same,Population Membrane Permeable-Phenotype (%),U2OS; [2],0% and 1%
same,Population Mitochondria Different-Phenotype (%),U2OS; [2],0%
same,Population Mitotic Cells (%),U2OS; [2],25% and 62%
same,Population Normal (%),U2OS; [2],100%
same,Population Pyknosed Nuclei (%),U2OS; [2],5% and 11%
same,Population Tubulin-Different-Phenotype (%),U2OS; [2],80% and 94%
same,Population Apoptotic (%),U2OS; [3],75% and 54%
same,Population Fragmented Nuclei (%),U2OS; [3],7% and 2%
same,Population Healthy Nuclei (%),U2OS; [3],82% and 88%
same,Population Hoechst High Intensity Objects (%),U2OS; [3],0%
same,Population Membrane Permeable-Phenotype (%),U2OS; [3],3%
same,Population Mitochondria Different-Phenotype (%),U2OS; [3],3% and 1%
same,Population Mitotic Cells (%),U2OS; [3],25% and 45%
same,Population Normal (%),U2OS; [3],100%
same,Population Pyknosed Nuclei (%),U2OS; [3],10% and 8%
same,Population Tubulin-Different-Phenotype (%),U2OS; [3],100% and 92%
same,Population Apoptotic (%),U2OS; [4],50% and 66%
same,Population Healthy Nuclei (%),U2OS; [4],70% and 88%
same,Population Hoechst High Intensity Objects (%),U2OS; [4],0%
same,Population Membrane Permeable-Phenotype (%),U2OS; [4],1% and 2%
same,Population Mitochondria Different-Phenotype (%),U2OS; [4],1% and 0%
same,Population Mitotic Cells (%),U2OS; [4],50% and 33%
same,Population Normal (%),U2OS; [4],100%
same,Population Pyknosed Nuclei (%),U2OS; [4],6%
same,Population Tubulin-Different-Phenotype (%),U2OS; [4],92%
same,Population Apoptotic (%),U2OS; [5],33% and 43%
same,Population Fragmented Nuclei (%),U2OS; [5],4% and 3%
same,Population Healthy Nuclei (%),U2OS; [5],89% and 91%
same,Population Hoechst High Intensity Objects (%),U2OS; [5],0%
same,Population Membrane Permeable-Phenotype (%),U2OS; [5],0% and 1%
same,Population Mitochondria Different-Phenotype (%),U2OS; [5],0%
same,Population Mitotic Cells (%),U2OS; [5],66% and 56%
same,Population Normal (%),U2OS; [5],100%
same,Population Pyknosed Nuclei (%),U2OS; [5],5% and 4%
same,Population Tubulin-Different-Phenotype (%),U2OS; [5],100% and 94%
same,Population Apoptotic (%),U2OS; [6],58%
same,Population Fragmented Nuclei (%),U2OS; [6],12% and 3%
same,Population Healthy Nuclei (%),U2OS; [6],79% and 90%
same,Population Hoechst High Intensity Objects (%),U2OS; [6],0%
same,Population Membrane Permeable-Phenotype (%),U2OS; [6],0% and 2%
same,Population Mitochondria Different-Phenotype (%),U2OS; [6],0%
same,Population Mitotic Cells (%),U2OS; [6],41%
same,Population Normal (%),U2OS; [6],99%
same,Population Pyknosed Nuclei (%),U2OS; [6],8% and 6%
same,Population Tubulin-Different-Phenotype (%),U2OS; [6],89% and 95%
